The EternaBench riboswitch data

Tested on: MS2 coat protein
Test: apparent Kd, MS2 coat protein; higher = weaker binding; RNA-MaP array; FMN 200 µM where present
Outline: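 Green signal was scaled to red-channel RNA signal and control-cluster median Fmax, and the apparent Kd was taken as the median of filtered per-cluster binding-curve fits. The binding series used SNAP-549-labelled MS2 coat protein from 0.7 or 1.5 nM, doubling to 3 µM, on designs transcribed by stalled E. coli RNA polymerase on Illumina sequencing-chip clusters. Each series ran without and then with constant ligand in 100 mM Tris-HCl pH 7.5, 80 mM KCl, 4 mM MgCl2, BSA, DTT, yeast tRNA and Tween-20.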

[1] = designed as: OFF switch for flavin mononucleotide, no ligand
[2] = ligand present: flavin mononucleotide, designed as: OFF switch for flavin mononucleotide
[3] = designed as: ON switch for flavin mononucleotide, no ligand
[4] = ligand present: flavin mononucleotide, designed as: ON switch for flavin mononucleotide

Row | Sequence | apparent Kd [1] | apparent Kd [2] | apparent Kd [3] | apparent Kd [4]
1 | AGGAAGUGAGGAUAUGCUGCUCGUCACUUGCGUGAUGAGUAGCAGAAGGCACAUGAGGAUCACCCAUGUAAAGA | 0.0402 µM | 0.0551 µM | – | –
2 | AGUGUCAUUUAGAAGGCCUCAUGACAUGAGGAUCACCCAUGUUAUCAUGGGAGGAUAUGGAUGAUAUAGUUAUGUUUCGUAGUA | – | – | 0.307 µM | 0.112 µM
3 | GUUAUGCAGCAGGAUAUCCAUCCGCGGUAUGGUGGAGAAGGGCUGACAUGAGGAUCACCCAUGUGCGUCCUAGG | 0.0399 µM | 0.104 µM | – | –
4 | ACUGCAUAGGCAGGAUAUGCAAUAAUUCGAAUAAAAUAUAACGAAUUAACAUGAGGAUCACCCAUGUAGAAGGGCCUGUGCAGU | 0.00646 µM | 0.00546 µM | – | –
5 | CUAAAUCAUGUAGGAUAUGCAUGGCGAAGCUACGCAGAAGGACAUGAGGAUCACCCAUGUCUGUCCGUCUGCGUACAGACGGAC | 0.0204 µM | 0.115 µM | – | –
6 | GACAUACAUGAGGAUCACCCAUGUACAAACGUACAAGGAUAUGUGUGGAAACCGUACUAUACAGAAGGUGUUUGUC | – | – | 0.0476 µM | 0.0415 µM
7 | ACGGCACAUGAGGAUCACCCAUGUGCCGAGAGGCGAGGAUAUCGAAAAAAAAAAAAAAAACGAGAAGGCGCGAGAA | – | – | 0.0165 µM | 0.0144 µM
8 | GCAUUGUAAGGAUAUACGUGCAAAGUUUUCGCUGUAAGUCGACAUGAGGAUCACCCAUGUAGAAGGUAUAUGGU | 0.024 µM | 0.0241 µM | – | –
9 | CUUUUGUGAGGAUAUCAGUAGUAUAAAAUUAAAAUUACUACUGAGAAGGCACAUGAGGAUCACCCAUGUUCCUC | 0.0352 µM | 0.201 µM | – | –
10 | GACUGCCGAGGAUAUACAUGAGGAUCACCCAUGUGCUUCAGCAUUUAAUAAUGCAUGGGUAGAAGGCGGUAGUC | 0.0428 µM | 0.0746 µM | – | –
11 | GUUAAGUGAGGAUAUGGUGAGUAGUGCCUGAGCGCUGCUCACCAGAAGGCACAUGAGGAUCACCCAUGUAUAAC | 0.023 µM | 0.036 µM | – | –
12 | GGCGGCGCGGGCCACCGCAGGACCAGAAGGACAUGAGGAUCACCCAUGUGGCAGAACAGGGCGGUGUAGGAUAUGGCAGGCUCG | 0.0288 µM | 0.0643 µM | – | –
13 | AAUAUGAGCUGGUUUAAAUCCUAAACAUGAGGAUCACCCAUGUAGGAUAUCAGCACGAUAAGUGCUGAGAAGGACAUCCAGCUC | 0.0151 µM | 0.0152 µM | – | –
14 | AAGGGAUGAGCGUAGGAUAUAGGAGAAGUGACAUGAGGAUCACCCAUGUAAAAGGAGGGAUGAGACUAGAAGGACGAGGUAGGAG | – | – | 0.107 µM | 0.125 µM
15 | UGUUGUAUUACAGGAUAUCUAUUGUUUUUAAUUAGAGAAGGGUAUUCACAUGAGGAUCACCCAUGUAUAUACGAGGAAGUUGUG | – | – | 0.0505 µM | 0.0534 µM
16 | CGCUGUCACGCAGGAUAUGCAUUGGAUUACAAUGCAGAAGGGCGAUUACAUGAGGAUCACCCAUGUGUAGACAGUGAAGAAGAG | – | – | 0.3 µM | 0.0423 µM
17 | GGCUCAUUGACAUUAAUGUGCAGACAGGAUAUCCACGGCGGUUCCUACAUGAGGAUCACCCAUGUGGAGAAGGGUCGCUAAUGG | 0.0144 µM | 0.033 µM | – | –
18 | ACAUGAGGAUCACCCAUGUUGAAUUAGGAUAUUUGACUGCACAUGAGGUUCUCCCAUGUUCAACCGGAGAAGGGAUUAAUAAUU | – | – | 0.318 µM | 0.132 µM
19 | ACUAGAUGAGGAUAUGCAUAUUUUCGUGUUCUUCUAGAUUAACAUGAGGAUCACCCAUGUAGAAGGCGUCUGGA | 0.0178 µM | 0.026 µM | – | –
20 | UAUGUGACACAGAAGGCCAGUCACAUGAGGAUCACCCAUGUAGUAAAGUGGAGGAUAUGUGUGCCUAGCAACUUACUAGCAAGA | – | – | 0.107 µM | 0.00961 µM
21 | UUUGGGAACUCUAUGGGCCGCUACAUGAGGAUCACCCAUGUGCAGGAUAUAGGUGUUACUACCGCCUAGAAGGGCACAGACUGA | 0.0234 µM | 0.0425 µM | – | –
22 | UGUCGGAGCAGAGGAUAUUACAUGAGGAUCACCCAUGUAUGAACCAAUAGCUGGAAACAGCAAUGAAAGAAGGCUGCUCCGACA | 0.00538 µM | 0.00513 µM | – | –
23 | GUGCGGUGAGGAUAUACGUAGGUGAAAAUCUGUGUGCUCCUACAUGAGGAUCACCCAUGUAGAAGGCAUGUCAC | 0.0155 µM | 0.0278 µM | – | –
24 | AAUUAUUUUUGAGGAUAUCGUGGUGAAACACCACGAGAAGGCAAGAUACACAUGAGGAUCACCCAUGUGAGCCUGAUGCUUAUG | 0.0169 µM | 0.0214 µM | – | –
25 | UAGAGUCGCGUCAGGAUAUACCACUUAACCCAGUAGUAGAAGGGACAUGAGGAUCACCCAUGUCGGUGUUAGCC | 0.0232 µM | 0.0262 µM | – | –
26 | GGGUCAACAUGAGGAUCACCCAUGUAGGAUAUCGCUAUUGUAAUCAUGAAACAUGAUUACAAUAGCGAGAAGGACAUAUGCAAA | 0.0113 µM | 0.0234 µM | – | –
27 | GGGAAGUUAGGAUAUGCUGCUCGUCACUUGCGUGAUGAGUAGCAGAAGGAACAUGAGGAUCACCCAUGUAAAGA | 0.0343 µM | 0.0375 µM | – | –
28 | GCACUGGAUGUAGGAUAUCAGGACGAUAAGUCCUGAGAAGGACAUGAGGAUCACCCAUGUAAACUCAACCAGUGCUAUAAUAUA | 0.0152 µM | 0.0228 µM | – | –

Row | Sequence | apparent Kd [1] | apparent Kd [2] | apparent Kd [3] | apparent Kd [4]
29 | GCACGGCAUGUAGGAUAUCGAGCGCCGGGCGCUCGAGAAGGACAUGAGGAUCACCCAUGUACUCUCAGUGAGAGAGUGCUGUGC | 0.0187 µM | 0.0318 µM | – | –
30 | UGGUACUAGGGAGGAUAUGGGAAGAUACAUGAGGAUCACCCAUGUUUAAGAAUGCCGCGAGGCAACUAGAAGGCCCUAGUACCU | – | – | 0.398 µM | 0.0196 µM
31 | GUAGGGUCAGGAUAUACUGGCUGAGGGAUGUAUUGUAGUUGGUAGAAGGGACAUGAGGAUCACCCAUGUAAGAA | 0.036 µM | 0.0261 µM | – | –
32 | GAUUACAAGUAAGGAUAUGUAUAUGAAACAUAUACAGAAGGUACAUGAGGAUCACCCAUGUUCUUGCAAAGCGAAUAUGUAAUC | 0.0173 µM | 0.021 µM | – | –
33 | UGAUAGGACAGAGGAUAUACGUGCUAGAGAUACUAGCAAAGUUUCCUGACAUGAGGAUCACCCAUGUAGAAGGCUGUCCUAUCU | 0.00656 µM | 0.0209 µM | – | –
34 | UACGUACAGAAGAACUCCGGAUCUAGAAGGGACAUGAGGAUCACCCAUGUACCGUUGAUUGCUUGUCAGGAUAUAGACCCGGCC | 0.00607 µM | 0.0142 µM | – | –
35 | CCGUUACAUGAGGAUCACCCAUGUGAGGAUAUCGGGAUGACUGGCAGCGUGCGGGACACGAGAAGGCACUGGGC | 0.0555 µM | 0.0651 µM | – | –
36 | GAAUAAUUGAUCCAUUUUUAAAACAUGAGGAUCACCCAUGUGCAGGAUAUCGUGAGAGUUAAAUACGAGAAGGGCAAGAACUGU | 0.123 µM | 0.173 µM | – | –
37 | AGUGUCAUCGAGAAGGCCUCAUGACAUGAGGAUCACCCAUGUUAGCAUGGGAGGAUAUCGAUGAUACAGCUACGUUUCGUAGCA | – | – | 0.17 µM | 0.0514 µM
38 | GCCUCACAUGAGGAUCACCCAUGUCAGGAUAUCUCGUGCGCAGUAAUUAUCUGGCUAAAGAGAAGGGACAUUAA | 0.047 µM | 0.099 µM | – | –
39 | CGAGGGUGGGACCCACGCUUUCGACAUGAGGAUCACCCAUGUAAGGAUAUCGCGGCCUACCAUAGCGAGAAGGUACGUGCGGGU | 0.013 µM | 0.0259 µM | – | –
40 | UAUAUAUAGGCAGGAUAUACAUGAAUAUAUAUAAUAUAAUAUAAUAUAACAUGAGGAUCACCCAUGUAGAAGGGCCAAUAUAUA | 0.0562 µM | 0.117 µM | – | –
41 | UACAUGAGGAUCACCCAUGUUUUGUCGUGUAUGGUAUUUAUCUAGGAUAUCAAUUUGUAUAUUUAUGAGAAGGAGAAUAUUAAU | 0.0345 µM | 0.0396 µM | – | –
42 | CAUCAUUCUGUAAGGAUAUUAAUCGAGUGACUUAUUAAGAAGGUACAUGAGGAUCACCCAUGUGGGAGGUGAGG | 0.363 µM | 0.947 µM | – | –
43 | AUUAUUAAAGUGAGGAUAUCUAGAGCUGCGGCUCUAGAGAAGGCACAUGAGGAUCACCCAUGUCUCAAUUAUUA | 0.0187 µM | 0.0544 µM | – | –
44 | AAAAAAAAAAGUCAGGAUAUACAAAUUUUUACAUGAGGAUCACCCAUGUUAAAAAAAAAAAAAAAGUAGAAGGGACAAAAAAAAAA | – | – | 0.0209 µM | 0.0169 µM
45 | CCGGAAACGGGUAGCCAGACAUGAGGAUCACCCAUGUGAUCAGAGGAUAUGGAUCCUAAUUGGAUCCAGAAGGCUGUCAGCUAC | – | – | 0.554 µM | 0.0748 µM
46 | AAAUCAGCAGGAUAUACGAUGUUAUGCUAGAUAGCGGGACCACAUGAGGAUCACCCAUGUAGAAGGGCUAGAUA | 0.035 µM | 0.0308 µM | – | –
47 | UUGUUGUGAGUAAGGAUAUGAUGCAGGAAACUGCGUCAGAAGGUACAUGAGGAUCACCCAUGUUAAUUUUGUUU | 0.0168 µM | 0.0235 µM | – | –
48 | GCUGUAUAUGAGAAGGCGAUCAUGAAACAUGAUCGAGGAUAUCAUGUUUACAUGAGGAUCACCCAUGUAUGGGUAUAAUGCAGC | – | – | 0.417 µM | 0.0241 µM
49 | GGAGACCUCACAGGAUAUGCUGGACUUUGUCCAGCAGAAGGGUGAAUACAUGAGGAUCACCCAUGUGGUCUCCAAAUAUUUAAU | – | – | 1.17 µM | 0.0753 µM
50 | GUGUGCUGAGGAUAUACAGAGGAAGAUAAGAUAAGAUAAUGACAUGAGGAUCACCCAUGUAGAAGGCAGAGUGU | 0.0297 µM | 0.0424 µM | – | –
51 | CGCAUGCGUAGAAUUAGCAGCUGACAGGAUAUGACAUGAGGAUCACCCAUGUGAAUUAAGAAGAGUCAGAAGGGUCACGAUGCG | 0.00998 µM | 0.00998 µM | – | –
52 | UUAUACAUUCGAGGAUAUCGGUGAGAAAUCUUUCGAGAAGGCGAUUCAUGAUGUAUUAUCCUGGACAUGAGGAUCACCCAUGUA | – | – | 0.148 µM | 0.0925 µM
53 | ACUCUACAUGAGGAUCACCCAUGUUGAGCCCAUCAAGGAUAUGGGUCUUAAUCGCGGGUGCCAGAAGGUGAUGGUU | – | – | 0.091 µM | 0.109 µM
54 | UCAUGUAUGUAGGAUAUCGAUGUCUUCGGACAUCGAGAAGGACGUACAUGAGGAUCACCCAUGUAACUUGCAUG | 0.0179 µM | 0.0166 µM | – | –
55 | UUAGCAACAUGAGGAUCACCCAUGUAGGAUAUCGCUAUUGUAAUCAUGAAACAUGAUUACAAUAGCGAGAAGGACAUAUGCUUU | 0.0139 µM | 0.0149 µM | – | –
